Active and inactive are the calls of the source.
Columns and labels:
[1] = molecular target: T1, Mu-type opioid receptor (Homo sapiens, UniProt P35372); assay: Displacement of [125I]IOXY from human mu opioid receptor expressed in CHO cells; type: cell-based
Outline: (§1)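 Membranes of stably transfected human opioid receptor CHO cells (hMOR, hDOR or hKOR), about 30 µg protein per tube, in 50 mM Tris-HCl pH 7.4 with protease inhibitors. [125I]IOXY at a single concentration displaced by 10 drug concentrations, 2 h at 25 °C, triplicates filtered; nonspecific with 10 µM naloxone; IC50 from two-parameter logistic fit.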

[2] = molecular target: T2, Delta-type opioid receptor (Homo sapiens, UniProt P41143); assay: Displacement of [125I]IOXY from human delta opioid receptor expressed in CHO cells; type: cell-based; outline: as §1
[3] = molecular target: T3, Kappa-type opioid receptor (Homo sapiens, UniProt P41145); assay: Displacement of [125I]IOXY from human kappa opioid receptor expressed in CHO cells; type: cell-based; outline: as §1
[4] = molecular target: T2, Delta-type opioid receptor; assay: Antagonist activity at human delta opioid receptor expressed in CHO cells by [35S]GTP-gamma-S assay; type: functional, cell-based
Outline: (§2)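 [35S]GTP-γ-S binding on hDOR-CHO or hKOR-CHO membranes, 10 µM GDP, 50 pM radioligand, 3 h at 25 °C. Inhibition of stimulation by SNC80 (500 nM, δ) or (-)-U50,488 (500 nM, κ); ≥3 experiments of 10 points pooled, two-parameter logistic fit for IC50; Ke = IC50/(1+[D]/ED50(D)).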

[5] = molecular target: T1, Mu-type opioid receptor; settings: CHO
[6] = molecular target: T1, Mu-type opioid receptor; settings: CHO; remark: listed apart in the source
[7] = molecular target: T3, Kappa-type opioid receptor; assay: Antagonist activity at human kappa opioid receptor expressed in CHO cells by [35S]GTP-gamma-S assay; type: functional, cell-based; outline: as §2
[8] = system: Mus musculus; assay: Induction of convulsions in mouse at 1 mg/kg; type: functional, organism-based; set-up: dose 1 mg/kg
Outline: (§3)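 Signs observed in mice during in vivo antinociceptive testing after s.c. injection in 5% hydroxypropyl-β-cyclodextrin in water.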

[9] = system: Mus musculus; assay: Antinociceptive activity in sc dosed mouse by hot plate assay; type: functional
[10] = molecular target: T2, Delta-type opioid receptor; assay: Agonist activity at human delta opioid receptor expressed in CHO cells by [35S]GTP-gamma-S assay relative to SNC80; type: functional, cell-based
Outline: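 Membranes from CHO cells stably transfected with human δ-opioid receptor cDNA (grown in DMEM, 10% FBS, G-418), incubated 3 h at 25 °C with 50 pM [35S]GTP-γ-S, 10 µM GDP, 50 µg protein in 50 mM Tris-HCl pH 7.4, 100 mM NaCl, 10 mM MgCl2, 1 mM EDTA, 1 mM DTT, 0.1% BSA. Nonspecific binding: 40 µM GTP-γ-S. Filtration, scintillation counting. Emax is extrapolated maximum, 100% = 500 nM SNC80 stimulation.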

[11] = system: Mus musculus; assay: Antinociceptive activity in sc dosed mouse by phenylquinone assay; type: functional
[12] = system: Mus musculus; assay: Induction of ataxia in mouse at 1 mg/kg; type: functional, organism-based; set-up: dose 1 mg/kg; outline: as §3
[13] = system: Mus musculus; assay: Antinociceptive activity in sc dosed mouse by tail flick assay; type: functional
[14] = system: Mus musculus; assay: Increased locomotor activity in mouse at 1 mg/kg; type: functional, organism-based; set-up: dose 1 mg/kg; outline: as §3
[15] = system: Mus musculus; assay: Induction of straub tail in mouse at 1 mg/kg; type: functional, organism-based; set-up: dose 1 mg/kg; outline: as §3
[16] = molecular target: T2, Delta-type opioid receptor; assay: Agonist activity at human delta opioid receptor expressed in CHO cells by [35S]GTP-gamma-S assay; type: functional, cell-based
Outline: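 Membranes from stably transfected hDOR-CHO cells (DMEM, 10% FBS, G-418) in 50 mM Tris-HCl pH 7.4 with 100 mM NaCl, 10 mM MgCl2, 1 mM EDTA, 1 mM DTT, 10 µM GDP, 0.1% BSA; 50 pM [35S]GTP-γ-S, 3 h, 25 °C; filtration.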

[17] = system: Mus musculus; assay: Antinociceptive activity in mouse assessed after 30 to 40 mins at 1 mg/kg by warm water tail flick test; type: functional
Outline: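 Mice, 55 °C water tail immersion after baseline (non-responders within 5 s excluded); s.c. dosing, tested 10–180 min post-injection, 10 s cutoff. % antinociception = 100×(test−control)/(10−control); A50 from linear regression at peak-effect time, ≥3 doses and 10 mice/dose.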

[18] = system: Mus musculus; assay: Increased locomotor activity in mouse up to 30 mg/kg; type: functional, organism-based; set-up: dose 30 mg/kg; outline: as §3
[19] = system: Mus musculus; assay: Induction of straub tail in mouse up to 30 mg/kg; type: functional, organism-based; set-up: dose 30 mg/kg; outline: as §3

T2 sequence (P41143 whole entry): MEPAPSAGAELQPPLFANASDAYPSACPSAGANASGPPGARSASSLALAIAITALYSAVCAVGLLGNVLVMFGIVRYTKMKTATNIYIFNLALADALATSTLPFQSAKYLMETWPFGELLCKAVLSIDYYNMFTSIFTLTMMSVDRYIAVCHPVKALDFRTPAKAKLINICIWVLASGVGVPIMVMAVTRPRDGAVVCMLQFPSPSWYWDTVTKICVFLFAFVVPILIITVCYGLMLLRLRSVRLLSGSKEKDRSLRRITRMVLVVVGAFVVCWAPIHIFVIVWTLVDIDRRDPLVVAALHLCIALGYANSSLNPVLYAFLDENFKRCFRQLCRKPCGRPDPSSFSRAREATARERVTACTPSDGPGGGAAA
T3 sequence (P41145 whole entry): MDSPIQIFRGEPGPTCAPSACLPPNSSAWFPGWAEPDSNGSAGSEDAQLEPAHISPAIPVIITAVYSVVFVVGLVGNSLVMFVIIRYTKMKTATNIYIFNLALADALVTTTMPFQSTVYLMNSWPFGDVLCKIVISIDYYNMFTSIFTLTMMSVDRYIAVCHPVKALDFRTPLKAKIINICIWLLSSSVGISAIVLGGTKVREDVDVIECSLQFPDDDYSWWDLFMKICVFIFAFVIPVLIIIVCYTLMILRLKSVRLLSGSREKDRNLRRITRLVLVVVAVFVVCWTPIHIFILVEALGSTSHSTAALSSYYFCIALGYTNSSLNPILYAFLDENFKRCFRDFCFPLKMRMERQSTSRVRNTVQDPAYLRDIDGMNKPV
T1 sequence (P35372 whole entry): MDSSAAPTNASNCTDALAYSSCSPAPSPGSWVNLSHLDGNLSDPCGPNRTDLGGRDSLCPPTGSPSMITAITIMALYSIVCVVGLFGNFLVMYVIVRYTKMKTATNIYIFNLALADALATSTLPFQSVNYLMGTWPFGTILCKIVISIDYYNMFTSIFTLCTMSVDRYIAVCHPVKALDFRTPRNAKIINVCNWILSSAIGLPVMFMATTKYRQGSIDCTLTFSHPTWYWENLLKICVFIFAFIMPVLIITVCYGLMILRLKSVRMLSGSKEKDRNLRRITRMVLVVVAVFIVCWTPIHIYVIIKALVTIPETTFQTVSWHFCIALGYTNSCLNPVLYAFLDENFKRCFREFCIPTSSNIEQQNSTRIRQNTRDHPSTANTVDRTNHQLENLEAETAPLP

**Q.** How did the Ki [1] turn out when `Oc1cccc([C@]23CCC[C@H]([C@@H]2O)N(CCc2ccccc2)CC3)c1` was run?
**A.** 59 nM

**Q.** And the Ki [2]?
**A.** 1570 nM

**Q.** What about the Ki [3] of the same compound?
**A.** 245 nM

**Q.** For `C[C@H]1[C@H]2CCC[C@]1(c1cccc(O)c1)CCN2CCc1ccccc1`, which Ki [1] is on record?
**A.** 0.6 nM

**Q.** And the Ke [4]?
**A.** 31 nM

**Q.** And the Ke [5]?
**A.** 4.4 nM

**Q.** What about the Ki [2] of the same compound?
**A.** 90 nM

**Q.** And the Ki [3]?
**A.** 4 nM

**Q.** What about the ED50 [6] of the same compound?
**A.** 8.7 nM

**Q.** What about the Ke [7] of the same compound?
**A.** 6 nM

**Q.** With `Oc1cccc([C@@]23CCC[C@@H]([C@@H]2O)N(CCc2ccccc2)CC3)c1` as the compound, how does the Ki [1] read?
**A.** 54 nM

**Q.** And the Ki [2]?
**A.** 2740 nM

**Q.** And the Ki [3]?
**A.** 235 nM

**Q.** How did the Ki [1] turn out when `C[C@@H]1[C@@H]2CCC[C@@]1(c1cccc(O)c1)CCN2CCc1ccccc1` was run?
**A.** 8 nM

**Q.** What about the Ki [2] of the same compound?
**A.** 300 nM

**Q.** And the Ki [3]?
**A.** 15 nM

**Q.** For `O=C1[C@@H]2CCC[C@@]1(c1cccc(O)c1)CCN2CCc1ccccc1`, which Ki [1] is on record?
**A.** 400 nM

**Q.** And the Ki [2]?
**A.** 4600 nM

**Q.** And the Ki [3]?
**A.** 3830 nM

**Q.** What does the source list for `C[C@H]1C2CCCC1(c1cccc(O)c1)CCN2CCc1ccccc1` (mixture of isomers)?
**A.** Ki [1]: 3.1 nM; Ki [2]: 270 nM; Ki [3]: 14.5 nM

**Q.** With `Oc1cccc([C@]23CCC[C@H]([C@H]2O)N(CCc2ccccc2)CC3)c1` as the compound, how does the Ki [1] read?
**A.** 0.19 nM

**Q.** What about the Activity [8] of the same compound?
**A.** Active

**Q.** What about the ED50 [9] of the same compound?
**A.** 0.002 mg/kg

**Q.** And the Ki [2]?
**A.** 13 nM

**Q.** And the Emax [10]?
**A.** 73%

**Q.** What about the ED50 [11] of the same compound?
**A.** 0.002 mg/kg

**Q.** And the Activity [12]?
**A.** Active

**Q.** What about the Ki [3] of the same compound?
**A.** 184 nM

**Q.** And the ED50 [13]?
**A.** 0.004 mg/kg

**Q.** What about the ED50 [6] of the same compound?
**A.** 5 nM

**Q.** And the Activity [14]?
**A.** Active

**Q.** And the Activity [15]?
**A.** Active

**Q.** What about the ED50 [16] of the same compound?
**A.** 341 nM

**Q.** And the Ke [7]?
**A.** 610 nM

**Q.** With `O=C1[C@H]2CCC[C@]1(c1cccc(O)c1)CCN2CCc1ccccc1` as the compound, how does the Ki [1] read?
**A.** 33 nM

**Q.** What about the Ki [2] of the same compound?
**A.** 770 nM

**Q.** What about the Ki [3] of the same compound?
**A.** 150 nM

**Q.** Which results are given for `C=C1[C@@H]2CCC[C@]1(c1cccc(O)c1)CCN2CCc1ccccc1`?
**A.** Ki [1]: 7 nM; Ki [2]: 234 nM; Ki [3]: 18 nM

**Q.** With `C=C1[C@H]2CCC[C@@]1(c1cccc(O)c1)CCN2CCc1ccccc1` as the compound, how does the Ki [1] read?
**A.** 0.19 nM

**Q.** What about the Ke [4] of the same compound?
**A.** 12 nM

**Q.** And the A50 [17]?
**A.** 0.11 mg/kg

**Q.** And the Ke [5]?
**A.** 2.2 nM

**Q.** And the ED50 [9]?
**A.** 0.02 mg/kg

**Q.** What about the Ki [2] of the same compound?
**A.** 15 nM

**Q.** And the ED50 [11]?
**A.** 0.02 mg/kg

**Q.** What about the Ki [3] of the same compound?
**A.** 0.65 nM

**Q.** And the ED50 [13]?
**A.** 0.03 mg/kg

**Q.** What about the ED50 [6] of the same compound?
**A.** 2.7 nM

**Q.** And the Activity [18]?
**A.** inactive

**Q.** What about the Ke [7] of the same compound?
**A.** 2 nM

**Q.** And the Activity [19]?
**A.** inactive

**Q.** How did the ED50 [16] turn out when `C=CCN1C[C@H](C)N([C@H](c2ccc(C(=O)N(CC)CC)cc2)c2cccc(OC)c2)C[C@H]1C` was run?
**A.** 26 nM

**Q.** Which A50 [17] does the source give for `CN1CC[C@]23c4c5ccc(O)c4O[C@H]2[C@@H](O)C=C[C@H]3[C@H]1C5` [MORPHINE] here?
**A.** 5.95 mg/kg

**Q.** What does the source list for `Oc1cccc([C@@]23CCC[C@@H]([C@H]2O)N(CCc2ccccc2)CC3)c1`?
**A.** Ki [1]: 45 nM; Ki [2]: 720 nM; Ki [3]: 690 nM
